Active and inactive are the calls of the source. The rule behind the calls is not given here.
Tests used:
HCT-8 [1] = assay: Antiproliferative activity against human HCT8 cells after 3 days by sulforhodamine B assay; type: functional; settings: HCT-8, 72 h
How it was run: (§1)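 Cells grown in RPMI-1640 with 25 mM HEPES, 0.25% sodium bicarbonate, 10% FBS and 100 μg/mL kanamycin. Exposed to compound for 3 days, with at most 0.5% v/v DMSO. Attached cells fixed in cold 50% TCA, stained with 0.4% sulforhodamine B, and the bound dye solubilized. A562 read. GI50 is the concentration giving a 50% absorbance drop versus untreated cells.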

PC-3 = assay: Antiproliferative activity against human PC3 cells after 3 days by sulforhodamine B assay; type: functional; settings: PC-3, 72 h
A549 = assay: Antiproliferative activity against human A549 cells after 3 days by sulforhodamine B assay; type: functional; settings: A549, 72 h; how it was run: as §1
DU-145 = assay: Antiproliferative activity against human DU145 cells after 3 days by sulforhodamine B assay; type: functional; settings: DU-145, 72 h
HepG2 [2] = assay: Antiproliferative activity against human HepG2 cells after 3 days by sulforhodamine B assay; type: functional; settings: HepG2, 72 h
How it was run: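 Sulforhodamine B assay over 3 days in culture, with at most 0.5% v/v DMSO. Attached cells fixed in cold 50% TCA, stained with 0.4% SRB, and the dye solubilized. Absorbance read at 562 nm. GI50 is the concentration causing a 50% fall in absorbance relative to untreated cells.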

KB = assay: Antiproliferative activity against human KB cells after 3 days by sulforhodamine B assay; type: functional; settings: 72 h; how it was run: as §1
[3] = Antiproliferative activity against human KBVIN cells after 3 days by sulforhodamine B assay; type: functional; settings: 72 h; how it was run: as §1
MCF7 [4] = assay: Antiproliferative activity against human MCF7 cells after 3 days by sulforhodamine B assay; type: functional; settings: MCF7, 72 h
[5] = Inhibition of tubulin assembly after 20 mins by turbidimetric assay; settings: read-out: IC50
How it was run: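 Turbidimetry at 350 nm. 10 μM (1.0 mg/mL) tubulin preincubated with compound for 15 min at 30 °C without GTP, then chilled, and 0.4 mM GTP added. Turbidity followed for 20 min at 30 °C after a temperature jump from 0 °C. IC50 is the concentration halving the turbidity increase relative to control.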

[6] = Displacement of [3H]colchicine from tubulin at 5 uM for 10 mins
How it was run: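 1.0 μM tubulin incubated with 5.0 μM [3H]colchicine and 5.0 μM inhibitor for 10 min at 37 °C, when control samples reach about 40–60% of maximal colchicine binding. Result given as percent inhibition of colchicine binding.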

MCF7 [7] = assay: Antiproliferative activity against human MCF7 cells at 20 ug/ml after 3 days by sulforhodamine B assay; type: functional, cell-based
HepG2 [8] = assay: Antiproliferative activity against human HepG2 cells at 20 ug/ml after 3 days by sulforhodamine B assay; type: functional, cell-based
HCT-8 [9] = assay: Antiproliferative activity against human HCT8 cells at 20 ug/ml after 3 days by sulforhodamine B assay; type: functional, cell-based

| SMILES | GI50 (HCT-8 [1]) [µM] | GI50 (PC-3) [µM] | GI50 (A549) [µM] | GI50 (DU-145) [µM] | GI50 (HepG2 [2]) [µM] | GI50 (KB) [µM] | GI50 (MCF7 [4]) [µM] | IC50 [5] [µM] | inhibition [6] [%] | GI50 [3] [µM] | Activity (MCF7 [7]) | Activity (HepG2 [8]) | Activity (HCT-8 [9]) |
| --- | --- | --- | --- | --- | --- | --- | --- | --- | --- | --- | --- | --- | --- |
| CCC1=C(O)c2c(oc(-c3ccc4c(c3)OCCO4)cc2=O)C(CC)(CC)C1=O | 2.27 | 1.52 | 1.52 |  | 1.52 | 1.26 | 1.89 | 6.5 | 33 | 1.14 |  |  |  |
| CCC1=C(O)c2c(oc(-c3cccc4ccccc34)cc2=S)C(CC)(CC)C1=S | 13.3 | 24.1 | 5.95 |  | 24.1 | 7.38 | 14.1 |  |  | 5.95 |  |  |  |
| CC1=C(O)c2c(oc(-c3ccc4c(c3)OCCO4)cc2=O)C(C)(C)C1=O | 1.3 | 1.5 |  |  | 23.7 | 0.76 |  | 3.7 | 36 | 0.65 |  |  |  |
| CCCC1=C(O)c2c(oc(-c3cccc4ccccc34)cc2=O)C(CCC)(CCC)C1=O | 23.3 | 17.4 | 23.3 |  |  | 18.6 |  |  |  |  | inactive | inactive |  |
| CCC1=C(O)C2=C(OC(c3cccc4ccccc34)CC2=O)C(CC)(CC)C1=O (stereo unspecified) | 9.28 | 12.6 | 7.99 |  | 9.02 | 5.93 |  |  |  | 3.87 |  |  |  |
| CCC1=C(O)c2c(oc(-c3cnc4ccccc4c3)cc2=O)C(CC)(CC)C1=O | 12.8 | 12.8 | 12.8 |  | 14.9 | 15.4 | 19.3 |  |  | 14.9 |  |  |  |
| CCC1=C(OC)C(CC)(CC)c2oc(-c3cccc4ccccc34)cc(=O)c2C1=O | 11.7 | 14.7 | 16.7 |  | 20.7 | 11.2 | 20.9 |  |  | 9.7 |  |  |  |
| CCC1=C(O)c2c(oc(-c3ccc4cc(OC)ccc4c3)cc2=O)C(CC)(CC)C1=O | 12 | 4.78 | 16.8 |  | 13.4 | 10.8 | 8.37 |  |  | 9.57 |  |  |  |
| CCC1=C(O)c2c(oc(-c3cc4ccccc4c4ccccc34)cc2=O)C(CC)(CC)C1=O [6,8,8-TRIETHYL-2-(PHENANTHREN-9-YL) DESMOSDUMOTIN B] | 12.8 | 13.7 | 18.3 |  |  | 11.4 | 9.13 |  |  | 9.82 |  |  |  |
| CC1=C(O)c2c(oc(-c3cccc4ccccc34)cc2=O)C(C)(C)C1=O [2-(NAPHTHALEN-1-YL)DESMOSDUMOTIN B] | 1.16 | 1.45 | 1.73 |  |  | 0.29 | 1.73 |  |  | 0.58 |  |  |  |
| CCC1=C(OC)C(CC)(CC)c2oc(-c3cccc4ccccc34)c(Br)c(=O)c2C1=O | 7.68 | 10.8 | 4.77 |  | 14.5 | 9.13 | 11 |  |  | 9.96 |  |  |  |
| CCC1=C(O)c2c(oc(-c3ccc4c(c3)OCO4)cc2=O)C(CC)(CC)C1=O | 13.1 | 5.24 | 26.2 |  | 11.8 | 18.3 | 11.3 |  |  | 17 |  |  |  |
| CC[C@]1(O)C[C@H]2CN(CCc3c([nH]c4ccccc34)[C@@](C(=O)OC)(c3cc4c(cc3OC)N(C=O)[C@H]3[C@@](O)(C(=O)OC)[C@H](OC(C)=O)[C@]5(CC)C=CCN6CC[C@]43[C@@H]65)C2)C1 [VINCRISTINE] | 0.036 |  | 0.007 |  |  | 0.004 |  |  |  | 9.09 |  |  |  |
| CC1=C(O)c2c(oc(-c3csc4ccccc34)cc2=O)C(C)(C)C1=O | 1.08 | 0.91 | 0.23 |  | 0.57 | 0.11 |  | 2.4 | 69 | 0.09 |  |  |  |

Second part, led by results:

| GI50 (HCT-8 [1]) [µM] | GI50 (PC-3) [µM] | GI50 (A549) [µM] | GI50 (DU-145) [µM] | GI50 (HepG2 [2]) [µM] | GI50 (KB) [µM] | GI50 (MCF7 [4]) [µM] | IC50 [5] [µM] | inhibition [6] [%] | SMILES | GI50 [3] [µM] | Activity (MCF7 [7]) | Activity (HepG2 [8]) | Activity (HCT-8 [9]) |
| --- | --- | --- | --- | --- | --- | --- | --- | --- | --- | --- | --- | --- | --- |
| > 25 | > 25 | > 25 | > 25 | > 25 | > 25 |  |  |  | CCC1=C(O)c2c(oc(-c3sc4ccccc4c3C)cc2=O)C(CC)(CC)C1=O | > 25 |  |  |  |
| 2.42 | 6.04 | 6.04 |  | 4.59 | 2.17 | 3.62 |  |  | CCC1=C(O)c2c(oc(-c3ccc4c5c(cccc35)CC4)cc2=O)C(CC)(CC)C1=O | 1.93 |  |  |  |
| 2.56 | 13.3 | 1.25 |  | 1.33 | 0.61 |  | 2.5 | 37 | CC1=C(O)c2c(oc(-c3ccc(C)c4ccccc34)cc2=O)C(C)(C)C1=O | 0.72 |  |  |  |
| 5.82 | 5.82 | 17.2 |  | 15.1 | 14.8 |  |  |  | CCC1=C(O)c2c(oc(-c3cc4ccccc4o3)cc2=O)C(CC)(CC)C1=O | 14.6 | inactive |  |  |
| 0.62 | 2.49 | 0.5 |  | 1.24 | 0.47 | 0.75 | 2.7 | 50 | CCC1=C(O)c2c(oc(-c3ccc(C)c4ccccc34)cc2=O)C(CC)(CC)C1=O | 0.27 |  |  |  |
|  | 8.45 | 18.1 |  | 19.3 | 18.1 | 15.7 |  |  | CCC1=C(O)c2c(oc(-c3ccc(-c4ccccc4)cc3)cc2=O)C(CC)(CC)C1=O | 12.1 |  |  | inactive |
| 15.6 | 28 | 9.79 |  | 17.7 | 4.5 |  |  |  | CCC1=C(O)c2c(oc(-c3coc4ccccc34)cc2=O)C(CC)(CC)C1=O | 2.09 |  |  |  |
| 1.03 | 1.03 | 1.55 |  | 2.06 | 1.55 | 1.55 | 2.3 | 43 | CCC1=C(O)c2c(oc(-c3cccc4ccccc34)cc2=O)C(CC)(CC)C1=O [2-(NAPHTHALEN-1-YL)-6,8,8-TRIETHYL DESMOSDUMOTIN B] | 0.77 |  |  |  |
| 17.4 | 12.4 | 17.4 |  | 16.7 | 19.9 | 13.7 |  |  | CCC1=C(O)c2c(oc(-c3c(C)ccc4ccccc34)cc2=O)C(CC)(CC)C1=O | 19.9 |  |  |  |
| 8.17 | 16.6 | 1.86 |  | 8.42 | 1.41 | 3.22 |  |  | CCC1=C(O)c2c(oc(-c3cccc4ccccc34)cc2=O)C(CC)(CC)C1=S | 2.7 |  |  |  |
| 19 | 3.81 | 14 |  | 15.7 | 11.2 | 15.2 |  |  | CCC1=C(O)c2c(oc(-c3cc4ccccc4s3)cc2=O)C(CC)(CC)C1=O | 9.9 |  |  |  |
| 3.35 | 2.39 | 1.48 |  | 1.48 | 1.67 | 3.59 | 2.7 | 31 | CCC1=C(O)c2c(oc(-c3ccc(OC)c4ccccc34)cc2=O)C(CC)(CC)C1=O | 1.56 |  |  |  |
| 15.9 | 20.5 | 5.63 |  | 21.7 | 18.7 | 17.4 |  |  | CCC1=C(O)c2c(oc(-c3cn(C)c4ccccc34)cc2=O)C(CC)(CC)C1=O | 2.81 |  |  |  |

Source: ChEMBL document CHEMBL1687889, “Antitumor agents. 284. New desmosdumotin B analogues with bicyclic B-ring as cytotoxic and antitubulin agents” (J Med Chem, 2011)
